Laboratory results: ChEMBL document CHEMBL5608261, “Pharmacophore Establishment and Optimization of Saturated 1,6-Naphthyridine-Fused Quinazolinones that Inhibit Meningoencephalitis-Causing Naegleria fowleri” (J Med Chem, 2024)
Values after ≈ are worked out from the molar mass of the structure shown.

Experiments:
[1] = Kinetic solubility of compound at pH 7.4 incubated for 24 hrs by HPLC analysis; format: physicochemical; conditions: buffer; for Kinetic_solubility: pH 7.4, 24 h; for solubility kinetic at 24 h: pH 7.4, read-out: Kinetic_solubility
Naegleria fowleri [2] = test: Anti-ameobic activity against Naegleria fowleri Nf69 (ATCC 30215) trophozoites assessed as inhibition of amoeba growth incubated for 48 hrs by CellTiter-Glo assay; format: functional, organism-based
In short: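 Axenic Nf69 trophozoites were seeded at 1 × 10^4 cells/mL in Nelson's complete medium with 10% heat-inactivated FBS. Compound was added at 20 to 0.375 μM (lower ranges for very potent compounds), with vehicle controls, for 48 h at 37 °C and 5% CO2. CellTiter-Glo luminescence gave % growth inhibition versus controls, and triplicate means were fitted to dose–response curves for EC50.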

SH-SY5Y = test: (§1) Cytotoxicity against human SH-SY5Y cells assessed as reduction in cell viability incubated for 72 hrs by CellTiter-Glo assay; format: toxicity, cell-based; conditions: sh-sy5y, 72 h
In short: (§2)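 SH-SY5Y cells at 2000 per well attached overnight at 37 °C. Compound from 20 mM DMSO stocks was added in triplicate as a dose series starting at 20 μM, with doxorubicin as positive control.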

[3] = Selectivity index, ratio of CC50 for cytotoxicity against human SH-SY5Y cells to EC50 for anti-amoebic activity against Naegleria fowleri Nf69 (ATCC 30215) assessed as inhibition of amoeba growth; format: toxicity, cell-based; conditions: for selectivity ratio: SH-SY5Y cells, read-out: Ratio CC50/EC50
[4] = Metabolic stability in CD-1 mouse liver microsomes assessed as half-life incubated for 60 mins by LC-MS/MS analysis; format: ADME, Microsome; conditions: 1 h
In short: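 Half-life measured in CD-1 mouse liver microsomes with NADPH over a 60 min exposure.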

[5] = as §1; format: toxicity, cell-based; conditions: SH-SY5Y cells; in short: as §2
Naegleria fowleri [6] = test: Anti-ameobic activity against Naegleria fowleri Nf69 (ATCC 30215) trophozoites infected in female CD-1 mouse model assessed as survival rate at 5 mg/kg, ip pre-infected for 48 hrs from day 0 followed by once daily compound administration from day 2 to day 6 and measured on day 14 post-infection relative to control; format: functional; conditions: 312 h, time 13 day
In short: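 Female CD-1 mice (n = 6/group) were infected intranasally with Nf69 trophozoites on day 0. After a 48 h establishment period, they received IP dosing at 5 mg/kg once daily for 5 days, alongside a vehicle-only infected control group. Survival was followed for 14 days with Kaplan–Meier analysis. Survivor brain tissue was cultured for amoeba, and survival counted only mice whose brains were free of amoeba.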

Naegleria fowleri [7] = test: Anti-ameobic activity against Naegleria fowleri TY (ATCC 30107) trophozoites assessed as inhibition of amoeba growth incubated for 48 hrs by CellTiter-Glo assay; format: functional, organism-based
In short: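 TY strain (ATCC 30107) trophozoites, seeded at 1 × 10^4 cells/mL, were exposed 48 h (37 °C, 5% CO2) to vehicle or compound, with concentrations initially 20 to 0.375 μM. CellTiter-Glo luminescence gave % growth inhibition versus controls. EC50 was fit from triplicate runs (n = 3, ± SEM).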

[8] = Metabolic stability in human liver microsomes assessed as half-life; format: ADME, Microsome
[9] = Stability in CD-1 mouse plasma assessed as half-life measured upto 120 mins by LC-MS analysis; format: ADME, cell-free; conditions: 2 h
[10] = Protein binding in CD-1 mouse plasma incubated for 4 hrs by equilibrium dialysis based LC-MS/MS analysis; format: ADME, cell-free; conditions: CD-1, mouse, read-out: PPB (converted)
[11] = Protein binding in CD-1 mouse plasma assessed as free fraction incubated for 4 hrs by equilibrium dialysis based LC-MS/MS analysis; format: ADME, cell-free
[12] = Naegleria fowleri, Nf69 (ATCC 30215), 48 h

t1/2 [4] | solubility kinetic at 24 h [1] | Compound | EC50 (Naegleria fowleri [2]) | CC50 (SH-SY5Y) | Ratio CC50/EC50 [3] | EC50 (Naegleria fowleri [2]; [12]) | selectivity ratio [3] | further results
> 145 min |  | COc1cc2nc3n(c(=O)c2cc1Cl)CC[C@@H]1[C@@H]3CCCN1CC1COC1 (racemic) | 0.029 µM | 5 µM | 172 |  |  | Kinetic_solubility ([1]; 24 h): 198 µM
12.6 min | 76.1 µM (≈ 28.5 µg/mL) | COc1cc2nc3n(c(=O)c2cc1Cl)CC[C@@H]1[C@@H]3CCCN1CC1CC1 (racemic) |  | 1 µM |  | 0.023 µM | 43.5 | 
3.8 min | 4.6 µM (≈ 1.78 µg/mL) | COc1cc2nc3n(c(=O)c2cc1Cl)CC[C@@H]1[C@@H]3CCCN1CC1CCC1 (racemic) |  | 0.64 µM |  | 0.015 µM | 42.7 | 
3.1 min | 65.7 µM (≈ 26.7 µg/mL) | COc1cc2nc3n(c(=O)c2cc1Cl)CC[C@@H]1[C@@H]3CCCN1CCOC(C)C (racemic) |  | 2.5 µM |  | 0.11 µM | 22.7 | 
 | 3.8 µM (≈ 1.56 µg/mL) | COc1cc2nc3n(c(=O)c2cc1Cl)CC[C@@H]1[C@@H]3CCCN1Cc1cccnc1 (racemic) |  | > 20 µM |  | 0.12 µM | > 167 | 
> 145 min | 172 µM (≈ 71.7 µg/mL) | COc1cc2nc3n(c(=O)c2cc1Cl)CC[C@@H]1[C@@H]3CCCN1CCN1CCCC1 (racemic) |  | > 20 µM |  | 0.74 µM | > 27 | 
29.8 min | 43.1 µM (≈ 18.7 µg/mL) | COc1cc2nc3n(c(=O)c2cc1Cl)CC[C@@H]1[C@@H]3CCCN1CCN1CCOCC1 (racemic) |  | > 20 µM |  | 0.52 µM | > 38.5 | 
104.6 min | 136 µM (≈ 51.7 µg/mL) | COc1cc2nc3n(c(=O)c2cc1C#N)CC[C@@H]1[C@@H]3CCCN1CC1COC1 (racemic) |  | > 20 µM |  | 0.12 µM | > 167 | 
75.6 min | 29.1 µM (≈ 11.3 µg/mL) | COc1cc2nc3n(c(=O)c2cc1Cl)CC[C@@H]1[C@@H]3CCCN1CC1COC1 | 0.49 µM | > 20 µM | > 40.8 |  |  | EC50 (Naegleria fowleri [7]): 0.47 µM; t1/2 [8]: 80.3 min; t1/2 [9]: > 289 min; fraction unbound at 4 h [10]: 0.26; fraction unbound at 4 h [11]: 0.26

Second part, the compound before the results:

Compound | t1/2 [4] | solubility kinetic at 24 h [1] | EC50 (Naegleria fowleri [2]) | CC50 (SH-SY5Y) | Ratio CC50/EC50 [3] | EC50 (Naegleria fowleri [2]; [12]) | selectivity ratio [3] | further results
CN1CCC[C@@H]2c3nc4ccc(C(F)(F)F)cc4c(=O)n3CC[C@H]21 (racemic) | 21.2 min | 159 µM (≈ 53.6 µg/mL) | 1.1 µM |  | > 18.2 |  |  | CC50 at 72 h [5]: > 20 µM
CN1CCC[C@@H]2c3nc4ccc(C(F)(F)F)cc4c(=O)n3CC[C@H]21 | 10.9 min |  | 0.25 µM |  | > 80 |  |  | Kinetic_solubility ([1]; 24 h): 109 µM
O=c1c2cc(Cl)c(Cl)cc2nc2n1CC[C@@H]1[C@@H]2CCCN1CCO (racemic) | 83.1 min |  |  | > 20 µM |  | 0.02 µM |  | Kinetic_solubility [1]: < 10 µM
CN1CCC[C@@H]2c3nc4ccc(Cl)cc4c(=O)n3CC[C@H]21 | 11.5 min |  | 0.28 µM | > 20 µM | > 71.4 |  |  | Kinetic_solubility ([1]; 24 h): 129 µM
C[C@@H]1[C@H](O)[C@@H](C)/C=C/C=C/C=C/C=C/C=C/C=C/C=C/[C@H](O[C@@H]2O[C@H](C)[C@@H](O)[C@H](N)[C@@H]2O)C[C@@H]2O[C@](O)(C[C@@H](O)C[C@@H](O)[C@H](O)CC[C@@H](O)C[C@@H](O)CC(=O)O[C@H]1C)C[C@H](O)[C@H]2C(=O)O [AMPHOTERICIN B] |  |  |  |  |  |  |  | survival at 5 mg/kg (Naegleria fowleri [6]): 17%
CN1CCC[C@@H]2c3nc4cc(Cl)c(Cl)cc4c(=O)n3CC[C@H]21 | 6.1 min |  | 0.086 µM | 7.8 µM | 90.7 |  |  | Kinetic_solubility ([1]; 24 h): 98.2 µM
CN1CCC[C@@H]2c3nc4ccc(Cl)cc4c(=O)n3CC[C@H]21 (racemic) | 18.5 min | 187 µM (≈ 56.8 µg/mL) | 1 µM |  | > 20 |  |  | CC50 at 72 h [5]: > 20 µM
O=c1c2cc(Cl)c(Cl)cc2nc2n1CC[C@@H]1[C@@H]2CCCN1CC1COC1 (racemic) | 109 min |  |  | > 20 µM |  | 0.006 µM | > 33000 | Kinetic_solubility [1]: 40 µM
O=c1c2cc(Cl)c(Cl)cc2nc2n1CC[C@@H]1[C@@H]2CCCN1CCN1CCOCC1 (racemic) | 75.2 min |  |  | > 20 µM |  | 0.011 µM |  | Kinetic_solubility [1]: 206 µM
CN1CCC[C@@H]2c3nc4cc(Cl)c(Cl)cc4c(=O)n3CC[C@H]21 (racemic) |  | 138 µM (≈ 46.7 µg/mL) | 0.2 µM |  |  |  | > 100 | CC50 at 72 h [5]: > 20 µM
